Hits are enriched below; roughly 3.5% of the tested compounds scored in any of these assays.
MrgX1 agonist: agonists of human MrgX1 receptor | Q96LB2 | MrgX1-HEK293 cells, Fluo-4 calcium fluorescence, agonist mode; hits give high values | B-score at 10 µM | hit rate 0.44% among 310,000;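 active means calcium response B-score plate-corrected fluorescence ratio at least 3 library SD, with starting fluorescence B-score inside 5 SD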
Target sequence (Q96LB2 whole entry, looked up): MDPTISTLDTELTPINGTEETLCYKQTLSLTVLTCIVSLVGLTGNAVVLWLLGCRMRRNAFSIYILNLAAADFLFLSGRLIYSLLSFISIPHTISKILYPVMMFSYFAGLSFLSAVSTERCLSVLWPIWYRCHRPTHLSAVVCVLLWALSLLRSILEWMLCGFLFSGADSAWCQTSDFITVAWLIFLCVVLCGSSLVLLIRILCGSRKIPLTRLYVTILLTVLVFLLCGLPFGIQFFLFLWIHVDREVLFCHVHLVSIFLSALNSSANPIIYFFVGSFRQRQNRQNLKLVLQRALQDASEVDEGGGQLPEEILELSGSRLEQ
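Material: HEK293 cells stably expressing human MrgX1 receptor | Quantity: 15,000 cells per well | Times: Cells plated overnight, dye loaded 0.5 h 37 °C, 0.5 h room temperature | Measured by: Kinetic Fluo-4 NW fluorescence of intracellular calcium | Control set: Positive and negative controls per plate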
RGS4 block: human RGS4 inhibition; P49798; HEK293 M3R/RGS4 inducible, Fluo-4 calcium flux; hits give high values; triggered by carbachol at its EC20; B-score at 10 µM; hit rate 0.45% among 310,000; AID 463165;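 active means B-score, a plate-corrected calcium signal, over three deviations above library mean, with baseline fluorescence within five deviations of library mean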;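 further: RGS4 expression induced by doxycycline in cells with stable M3 receptor; B-score is computed from the integrated fluorescence ratio over baseline after carbachol; higher B-score means a larger calcium signal and so more RGS4 inhibition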
Target sequence (P49798 whole entry, looked up): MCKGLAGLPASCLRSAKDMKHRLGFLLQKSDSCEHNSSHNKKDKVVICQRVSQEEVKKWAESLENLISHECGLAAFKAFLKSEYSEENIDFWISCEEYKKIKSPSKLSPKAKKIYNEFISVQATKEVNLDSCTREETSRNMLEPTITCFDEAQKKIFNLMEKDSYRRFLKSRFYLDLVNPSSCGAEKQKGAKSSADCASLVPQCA
MrgX1 allo act: human MrgX1 positive allosteric modulation, primary screen | MrgX1-HEK293, Fluo-4 calcium flux, FDSS; hits give high values | B-score at 10 µM | hit rate 0.63% among 310,000 | AID 588675;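 active means plate-corrected calcium response at least 3 library SD above typical, normal starting fluorescence, not activating the receptor alone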;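 further: compound read alongside a low EC10 to EC30 dose of BAM8-22 agonist; peak minus trough fluorescence over baseline measured at the second addition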
MrgX1 antagonist: human MrgX1 receptor antagonism, primary screen; hit rate 1.3% among 310,000; Q96LB2; B-score at 10 µM; MRGX1-HEK293 calcium flux, Fluo-4, BAM8-22 antagonism; hits give low values;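 active means calcium-response B-score plate-corrected more than 3 library SD below zero, starting fluorescence within 5 deviations, no agonist response on first addition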;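 further: peak minus trough fluorescence over baseline after final BAM8-22 challenge near maximal dose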
RGS4 act: potentiators or activators of RGS4. HEK293 M3R/inducible RGS4, carbachol calcium flux Fluo4; hits give low values. B-score at 10 µM. hit rate 0.92% among 310,000. AID 463111;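 active means B-score of the integrated calcium signal more than 4 SD below the library mean, with starting fluorescence not abnormally high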;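 further: negative B-score means reduced calcium response which marks RGS4 activation or potentiation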
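Assay system: Inducible-RGS4 HEK293 cells carrying M3 receptor | Schedule: Compound preincubation 20 min at room temperature before agonist | Signal: Kinetic calcium fluorescence imaging with Fluo4-AM dye, 2 µM | Read-out basis: B score from integrated fluorescence ratio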
MrgX1 antag conf: confirmation of human MrgX1 receptor antagonists. hit rate 19% among 2,300. MrgX1-HEK293, BAM8-22 calcium flux, Fluo-4; hits give low values. AID 602420. shares compounds with MrgX1 antagonist. remaining BAM8-22 calcium response % of control (hits give low values), % at 10 µM;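 active means remaining agonist calcium response no higher than 100% minus 3 SD of agonist-only control wells, with starting fluorescence near control levels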;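 further: agonist BAM8-22 given at a near maximal EC90 to ECmax level; peak minus minimum fluorescence divided by baseline after agonist addition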
HEK293 Ca flux: counter-screen for MrgX1 antagonists: effect in parental HEK293 cells | shares compounds with MrgX1 antagonist | Fluo-4 calcium fluorescence, FDSS | fluorescence ratio F(max-min)/F0 at 10 µM | hit rate 2% among 4,000 | AID 624111;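 active means duplicate-averaged calcium fluorescence ratio at least three times the standard deviation of buffer wells, a nonspecific response in parental cells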
HEK293 Ca counter: activity in parental HEK293 cells without MrgX1. shares compounds with MrgX1 antagonist. fluorescence ratio F(max-min)/F0 at 10 µM. parental HEK293 calcium flux, Fluo-4 fluorescence ratio; hits give high values. hit rate 0.4% among 4,000;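 active means calcium fluorescence ratio, averaged over duplicates, at least 3 SD of the buffer-well ratio, meaning a nonspecific response in receptor-free cells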;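 further: untransfected parental HEK293 lacking MrgX1 used as counterscreen for MrgX1 allosteric activators; fluorescence change taken during the second addition on a kinetic imager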
HEK293 Ca cntr2: counter-screen for MrgX1 activators: effect in parental HEK293 cells. Fluo-4 calcium fluorescence (FDSS); hits give high values. hit rate 8.7% among 4,000. fluorescence ratio F(max-min)/F0 at 10 µM. shares compounds with MrgX1 antagonist;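 active means calcium fluorescence ratio at least three times the spread of buffer wells, meaning a non-specific response in parental cells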
A number is an active result; - = inactive; . = no result given.

SMILES	MrgX1 agonist	RGS4 block	MrgX1 allo act	MrgX1 antagonist	RGS4 act	MrgX1 antag conf	HEK293 Ca flux	HEK293 Ca counter	HEK293 Ca cntr2
CCC(C)(C(=O)NC1CCCC1)N(C(=O)c1ccccn1)c1ccccc1 (stereo not given)	-	-	-	-8	-	-	-	-	-
CCc1noc(C)c1C(=O)N1CCCC1	-	-	-	-4.7	-	78%	-	-	-
COc1ccc(CCNC(=O)[C@H](C)N2C(=O)N3CCc4c([nH]c5ccccc45)[C@@]3(C)C2=O)cc1	-	-	-	-	-	.	.	.	.
Cc1nc(N)sc1C(=O)OCC(C)C	-	-	-	-8.67	-	-	-	-	-
COc1ccc(-n2nnnc2S(=O)(=O)Cc2ccc(C(=O)O)cc2)cc1	-	-	-	-8.25	-	-	-	-	-
O=C(CCc1nc(-c2cccs2)no1)Nc1cnc2ccccc2c1	-	-	-	-5.6	-	84%	-	-	-
CC(NC(=O)Cn1nnc(-c2ccncc2)n1)c1ccccc1 (stereo not given)	.	-	.	.	-	.	.	.	.
CCOC(=O)Cc1csc(N/C(=N/S(=O)(=O)c2cc(Br)ccc2OCC)c2ccccc2)n1	-	-	-	-	-	.	.	.	.
CN(CC(=O)c1c(N)n(C)c(=O)n(C)c1=O)c1ccccc1	-	-	-	-5.8	-	72%	-	-	-
CN1CCN(C(CNC(=O)C(=O)Nc2ccc3c(c2)OCCO3)c2ccc(F)cc2)CC1 (stereo not given)	-	-	-	-	-	.	.	.	.
O=C(NC1CCCCC1)C(=S)N1CCOCC1	-	-	-	-5.4	-	-	-	-	-
CCOC(=O)c1oc2ccccc2c1CSc1nnnn1-c1ccc(OC)cc1	-	-	-	-7.1	-	-	-	-	-
NC(=O)CSC1=N/C(=C\c2ccco2)C(=O)N1c1ccc(OC(F)F)cc1	-	-	-	-	-	.	.	.	.
CCOCc1cnc(C)nc1NCC(=O)c1c(C)[nH]c2ccc(OC)cc12	-	-	-	-8.8	-	-	-	-	-
CC(C)(NC(=O)c1ccccc1)c1nc2ccccc2s1	-	-	-	-	-	.	.	.	.
Cc1nc(-c2ccccc2)nc2sc(C(=O)c3ccc(F)cc3)c(N)c12	-	-	-	-4.6	-	78%	-	-	-
CSCCC(NC(=O)/C(=C/c1ccc(F)cc1)NC(C)=O)C(=O)O (stereo not given)	-	-	-	-	-	.	.	.	.
O=C(COc1ccccc1)NC1CCN(Cc2ccccc2)CC1	-	-	-	-	-	.	.	.	.
COCCNS(=O)(=O)c1cc(OC)ccc1OC	-	-	-	-	-	.	.	.	.
CN(C)CCCC(C)(O)C(Cc1ccccc1)c1ccccc1 (stereo not given)	-	-	-	-6.5	-	-	-	-	-
CCC(C)c1ccccc1NC(=O)COC(=O)c1ccc2[nH]c3c(c2c1)CCCC3 (stereo not given)	-	-	-	-7.45	-	-	-	-	-
COc1ccccc1-c1ccc(/C=C2/C=C(C)OC2=O)o1	-	-	-	-	-	.	.	.	.
CC(C)NC[C@H](O)COc1ccc(CC(N)=O)cc1	-	.	-	-	.	.	.	.	.
Cc1cc2cc3c(cc2nc1SCC(=O)N1c2ccccc2CC1C)OCO3 (stereo not given)	-	-	-	-5.02	-	83.9%	-	-	-
CCN=C1SC(C(=O)Nc2cc(Cl)cc(Cl)c2)CC(=O)N1CC (stereo not given)	-	-	-	-5.27	-	-	-	-	-
SMILES	MrgX1 agonist	RGS4 block	MrgX1 allo act	MrgX1 antagonist	RGS4 act	MrgX1 antag conf	HEK293 Ca flux	HEK293 Ca counter	HEK293 Ca cntr2
CS(=O)(=O)N(CC(=O)O)Cc1cccc(CN(CC(=O)O)S(C)(=O)=O)c1	-	-	-	-	-	.	.	.	.
O=C(Nc1ccc(N2CCN(Cc3ccccc3)CC2)cc1)c1ccco1	-	-	-	-	-	.	.	.	.
C=CCn1c(NC(=O)c2ccc(C)cc2)nc2ccccc21	-	-	-	-	-	.	.	.	.
O=c1[nH]nc2n1CCCCC2	-	-	-	-10.1	-	-	-	-	-
CCOc1cc(/C=C2\C(=O)N(c3ccc(C(N)=O)cc3)N=C2C)ccc1OC(=O)c1cccs1	-	-	-	-	-	.	.	.	.
Cc1nc2ccccc2c(=O)n1CCc1ccc(O)cc1	-	-	-	-	-	.	.	.	.
CCOC(=O)N1CCN(C(=O)CCN2C(=O)COc3ccc(C)cc32)CC1	-	-	-	-6	-	-	-	-	-
CCOC(=O)c1c(-c2ccccc2)csc1NC(=O)CSc1nnc(C)s1	-	-	-	-	-	.	.	.	.
Cc1nc(Cl)c(C(=O)NC(C)(C)C)c(C)c1Cl	-	-	-	-9.4	-	-	-	-	-
CCCn1nc2cc(C(=O)NCc3ccc(OC)cc3)ccc2c1OCC	-	-	-	-5	-	-	-	-	-
COc1cc2c(cc1OC)N1C(=O)CC(OCC(=O)O)C3C4CC5(CCN5C(=O)C4=O)C2C31 (stereo not given)	-	-	-	-6	-	-	-	-	-
COc1cccc(CN2CCC(C(=O)N3CCN(c4ccccc4F)CC3)CC2)c1OC	-	-	-	-9.2	-	-	-	-	-
O=[N+]([O-])c1c(Nc2cccc(O)c2)cc(Cl)c2nonc12	-	-	-	-11	-	-	-	-	-
CC(OC(=O)c1ccc(S(=O)(=O)NCc2ccco2)cc1)C(=O)Nc1ccc(Cl)cn1 (stereo not given)	-	-	-	-6.54	-	-	-	-	-
c1cnc(N2CCN(c3nc4ccccc4n4cnnc34)CC2)nc1	-	-	-	-	-	.	.	.	.
O=C(NC(=S)Nc1ccccc1)c1ccc(-c2ccccc2)cc1	-	-	-	-	-	.	.	.	.
CC(=O)NCCc1nc2cc(NC(=O)COc3ccc(C)cc3)ccc2n1C	-	-	-	-6.7	-	-	-	-	-
Cc1[nH]ccc(=O)c1OCc1c(Cl)cccc1Cl	-	-	-	-6.7	-	-	-	-	-
COc1cccc(-n2nnc3c(=O)n(CC(=O)N4CCC(Cc5ccccc5)CC4)cnc32)c1	-	-	-	-7.53	-	-	-	-	-
Cc1cccc(NC(=O)C(=O)NCC2CCCN2S(=O)(=O)c2cccs2)c1C (stereo not given)	-	-	-	-5.5	-	-	-	-	-
Cc1cccn2c(=O)c(/C=C(\C#N)C(=O)NCc3ccccc3)c(N3CCC(C(N)=O)CC3)nc12	-	-	-	-	-	.	.	.	.
Cc1ncc([N+](=O)[O-])n1Cc1cccc(F)c1	-	-	-	-	-	.	.	.	.

Screening data (PubChem)
